Most compounds without a hit are left out; they make up all but 4.1% or so of the library.
Efflux pump mplx = inhibitors of Candida efflux pumps in yeast, primary screen, S. cerevisiae, Nile Red, multiplex. 330,000 compounds, 0.44% hits. S. cerevisiae Candida pump triplex. inhibition, % at 10 µM;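 active means plate passing quality check with inhibition over a set limit, or well fluorescence over plate mean plus 4 SD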;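 further: Nile Red retained in pooled yeast measured as flow cytometry median fluorescence; 0% = buffer negative control and 100% = Enniatin B positive control; higher means more Nile Red kept so more efflux inhibition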
AHR activator = AHR activators, primary screen, cell-based, luminescence, luciferase reporter, human; AHR-responsive luciferase reporter cells; activation, % at 5 µM; 320,000 compounds, 2.5% hits; in the data active means activation above about 47%;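 further: 0% = vehicle wells and 100% = reference agonist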
Target sequence (P35869 whole entry, looked up): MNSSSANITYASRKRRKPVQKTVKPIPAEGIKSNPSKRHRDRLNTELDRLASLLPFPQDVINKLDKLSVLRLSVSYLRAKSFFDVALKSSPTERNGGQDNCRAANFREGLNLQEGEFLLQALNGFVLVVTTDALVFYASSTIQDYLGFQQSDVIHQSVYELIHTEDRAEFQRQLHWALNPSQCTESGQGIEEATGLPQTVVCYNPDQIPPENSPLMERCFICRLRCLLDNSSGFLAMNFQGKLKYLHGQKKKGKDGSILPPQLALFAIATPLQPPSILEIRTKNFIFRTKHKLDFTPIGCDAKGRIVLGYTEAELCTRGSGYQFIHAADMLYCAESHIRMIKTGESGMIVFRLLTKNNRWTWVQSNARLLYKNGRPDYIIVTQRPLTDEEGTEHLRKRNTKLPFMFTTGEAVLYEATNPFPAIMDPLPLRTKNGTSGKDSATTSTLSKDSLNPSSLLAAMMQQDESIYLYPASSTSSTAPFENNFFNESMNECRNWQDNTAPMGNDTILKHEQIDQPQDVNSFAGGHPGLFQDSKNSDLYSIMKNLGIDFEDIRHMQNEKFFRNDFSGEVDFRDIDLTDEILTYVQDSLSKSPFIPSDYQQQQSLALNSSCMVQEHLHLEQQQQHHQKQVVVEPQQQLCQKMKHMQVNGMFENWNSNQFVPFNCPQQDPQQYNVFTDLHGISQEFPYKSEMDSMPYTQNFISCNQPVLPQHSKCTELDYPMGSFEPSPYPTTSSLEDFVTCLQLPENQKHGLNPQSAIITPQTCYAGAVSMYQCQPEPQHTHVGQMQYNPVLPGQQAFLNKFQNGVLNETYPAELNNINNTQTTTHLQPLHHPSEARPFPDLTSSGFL
TAG inh = inhibitors of triacylglycerol accumulation, primary screen, cell-based, uHTS, fluorescence, H9c2; inhibition, % at 12.5 µM; H9c2 cells, Nile Red lipid (TAG) fluorescence; cells loaded with 200 µM oleic acid; 230,000 compounds, 0.66% hits;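 active means pattern-corrected inhibition of lipid staining of at least 50% with the nuclear-stain viability signal not falling by more than 50%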;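 further: 0% = DMSO wells and 100% = triacsin C control wells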
Tb MetRS inh = T. brucei MetRS inhibitors, primary screen, biochemical, luminescence. purified T. brucei MetRS, ATP depletion, Kinase-Glo luminescence. 360,000 compounds, 0.4% hits. inhibition, % at 11.9 µM;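 active means inhibition above a per-plate cutoff of the control wells' mean inhibition plus 3 SD, cut at about 5.5% in these data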;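 further: 0% = DMSO wells median and 100% = median of wells with control inhibitor compound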
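Assay system: T. brucei methionyl-tRNA synthetase, purified | Medium: HEPES buffer with MgCl2, KCl, DTT, spermine, BSA, pyrophosphatase | Compound: 11.9 µM single point | Incubation: 15 min enzyme-compound preincubation, 2 h reaction, 10 min detection, 25 °C | Measured by: Kinase-Glo luciferase luminescence reporting remaining unconsumed ATP | Measure: % inhibition normalized to control-well medians | Replication: Singlicate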
SMARCA2 act = SMARCA2 (BRM) function activators, primary screen, cell-based, luminescence, high throughput. AID 652017, 2013. 370,000 compounds, 1% hits. MG213 cells, MMTV-luciferase reporter, dexamethasone, overnight. activation, % at 9.1 µM; in the data active means activation above about 7.8%;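 further: 0% = vehicle wells and 100% = reference activator wells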
Cmpd fluor yeast = flagged as fluorescent in efflux inhibitor counter-screen; shares compounds with Efflux pump mplx; S. cerevisiae AD/pABC3, compound fluorescence, flow cytometry; fluorescence ratio to DMSO, % at 10 µM; 1,700 compounds, 4% hits; AID 588517;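 active means fluorescence ratio to DMSO above its plate's cutoff, the plate mean ratio plus 5 SD, cut at about 210% in these data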;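 further: unstained yeast with no Nile Red so the signal is compound autofluorescence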
Mdr1 pump inh = inhibitors of Candida albicans Mdr1 efflux, confirmation, flow cytometry, singleplex, Cherry Pick1 set; shares compounds with Efflux pump mplx; S. cerevisiae AD/CaMDR1, Nile Red efflux; inhibition, % at 10 µM; 1,700 compounds, 1% hits; in the data active means inhibition above about 26%;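 further: 0% = DMSO vehicle and 100% = reference inhibitor; higher means more Nile Red retained so more efflux inhibition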
CaCdr2 efflux inh = inhibitors of Candida albicans Cdr2 efflux pump, confirmation, S. cerevisiae AD/CaCDR2, flow cytometry, cherry pick 1, singleplex | shares compounds with Efflux pump mplx | Nile Red retention | Nile Red retention ratio vs DMSO, % at 10 µM | 1,700 compounds, 4% hits; in the data active means Nile Red retention ratio vs DMSO above about 190%;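 further: higher ratio means more blocking of Cdr2 efflux of the dye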
Cdr1 pump inh = inhibitors of Candida albicans Cdr1 efflux pump, confirmation, S. cerevisiae AD/CaCDR1, flow cytometry, cherry pick 1, singleplex; shares compounds with Efflux pump mplx; Nile Red efflux; inhibition, % at 10 µM; 1,700 compounds, 1% hits;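 active means inhibition above the screen-wide mean plus twice its standard deviation, cut at about 32% in these data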
TbMetRS confirm = T. brucei MetRS inhibitors, confirmation, biochemical, luminescence | shares compounds with Tb MetRS inh | T. brucei MetRS enzyme, luminescence (ATP depletion) | inhibition, % at 11.9 µM | 1,400 compounds, 93% hits; in the data active means inhibition above about 7%
Jurkat cytotox = Jurkat T cell cytotoxicity, cytotoxicity control for T. brucei MetRS inhibitor project, luminescence, high throughput | shares compounds with Tb MetRS inh | Jurkat cells viability, ATP luminescence | inhibition, % at 8.3 µM | 1,400 compounds, 12% hits; in the data active means inhibition above about 15%;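 further: 0% = vehicle and 100% = reference inhibitor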
Tb MetRS inh FP = T. brucei MetRS inhibitors, orthogonal assay for T. brucei MetRS inhibitor project, biochemical, fluorescence polarization; inhibition, % at 11.9 µM; shares compounds with Tb MetRS inh; purified T. brucei MetRS; AID 651607, 2012; 1,400 compounds, 44% hits; in the data active means inhibition above about 17%;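 further: 0% = vehicle wells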
H9c2 TAG conf = triacylglycerol accumulation inhibitors, retest, confirmation, cell-based, single concentration, Nile Red fluorescence, H9c2; H9c2 lipid accumulation; cells loaded with 200 µM oleic acid; inhibition, % at 12.5 µM; AID 651629, 2012; shares compounds with TAG inh; 990 compounds, 71% hits;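 active means mean inhibition across replicates of 40% or more; inactive means mean inhibition below 40%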;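 further: plate controls were DMSO only wells for no effect and Triacsin C treated wells for full effect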
* = called active by the depositor; nt = no result shown.

SMILES	Efflux pump mplx	AHR activator	TAG inh	Tb MetRS inh	SMARCA2 act	Cmpd fluor yeast	Mdr1 pump inh	CaCdr2 efflux inh	Cdr1 pump inh	others
Cc1ccccc1OCCNc1cc(N2CCN(CCO)CC2)ccc1[N+](=O)[O-]	18.9*	19.9	nt	-0.4	-0.1	106.8	-0.2	95.4	0.0
Cc1ccc(C(=O)N2CCC3(CC2)Oc2ccc(Cl)cc2C(=O)C32CC(c3cccnc3)=NO2)s1 (stereo unspecified)	0.1	-0.7	1.1	0.3	0.2	111.1	0.1	126.8	-0.1
O=C(NC1CCCCN(Cc2ccc(Cl)cc2)C1=O)c1ccccc1 (stereo unspecified)	nt	nt	nt	nt	-0.7	nt	nt	nt	nt
O=C(CSc1nc2ccc(Cl)cc2[nH]1)N1CCN(C(=O)c2ccco2)CC1	13.9*	24.8	nt	11.7*	-3.6	101.4	-0.2	89.3	-0.1	TbMetRS confirm=13.8*;Jurkat cytotox=17.0*;Tb MetRS inh FP=11.6
CCOc1cc2[nH]c(=S)n(CCC(=O)NCc3ccc(OC)cc3)c(=O)c2cc1OCC	0.4*	-1.5	nt	-0.4	-2.5	101.7	0.4	127.0	0.1
CCc1ccc(C(=O)CSC2=C(C#N)C(c3ccco3)C(C(C)=O)=C(C)N2)cc1 (stereo unspecified)	0.0	9.0	nt	nt	nt	nt	nt	nt	nt
COc1ccc2cc1Oc1ccc(cc1)C[C@H]1c3c(cc(OC)c4c3Oc3c(ccc5c3[C@H](C2)N(C)CC5)O4)CCN1C	4.3*	-1.4	108.7*	-0.2	nt	106.2	0.2	108.0	0.5
CCOc1ccccc1/C=N/NC(=O)c1nnn(-c2nonc2N)c1CN1CCC(C)CC1	0.6*	-1.7	nt	0.1	-2.2	85.5	-0.1	93.2	-0.4
COc1ccc(CC(=O)OCC(=O)NC(=O)NC23CC4CC(CC(C4)C2)C3)cc1	0.7*	-0.6	nt	-0.8	-1.4	112.7	-0.1	106.0	-0.1
Cc1ccc(C)n1-c1nccc(-c2cccs2)n1	0.1	35.6	nt	-0.8	3.7	nt	nt	nt	nt
O=C(NC1CCCCN(Cc2cccc(Cl)c2)C1=O)c1c(F)cccc1F (stereo unspecified)	nt	nt	nt	nt	-1.8	nt	nt	nt	nt
Cn1c(/C=C/c2cccc(Br)c2)nc2ccccc2c1=O	0.2	4.9	nt	-1.2	0.6	nt	nt	nt	nt
O=C(O)COc1ccccc1/C=N/NC(=O)c1cc(-c2ccc(F)cc2)nc2ccccc12	-0.6	13.1	7.8	-1.3	-1.8	nt	nt	nt	nt
Cc1cc(C)cc(NC(=O)c2ccc(NC(=O)c3ccco3)cc2)c1	0.0	-6.1	-26.9	-0.2	-2.8	105.0	-0.3	90.9	-0.2
O=C1/C(=C\c2ccco2)SC(=S)N1c1ccc(O)cc1	0.4*	0.7	nt	-0.3	-2.0	103.0	-0.1	97.7	0.0
CCOC(=O)Cc1c(C)nc(-c2ccccc2)[nH]c1=O	-0.1	8.3	9.6	-0.8	0.5	nt	nt	nt	nt
Nc1ncc2c(n1)-c1cc(Cl)ccc1SC2	0.6*	-0.6	-9.7	-1.8	-3.4	114.3	0.3	112.3	0.0
COC(=O)[C@H](CCSC)NC(=O)NCc1cccs1	6.7*	-0.3	nt	-1.5	3.9	110.0	-0.1	101.7	0.0
CCO/N=C(\C)c1c(O)cc(C(C)C)n(-c2ccccc2)c1=O	0.1	4.5	nt	-0.9	-1.1	nt	nt	nt	nt
CCc1cc2c(-c3ccccc3)cc(=O)oc2c(CN2CCOCC2)c1O	0.8*	8.9	16.1	-0.4	-5.5	105.8	0.2	118.2	0.1
CC[n+]1c(/C=C/C=C/N(C(C)=O)c2ccccc2)sc2ccccc21	1.3*	5.0	-365.4	-0.3	1.6	309.0*	2.5	124.7	1.2
CSc1cc(N2CCOCC2)nc(-c2ccccc2Cl)n1	0.6	7.5	nt	-0.7	-2.7	90.7	-0.1	102.9	0.0
CCC(C)Nc1nc(N)c([N+](=O)[O-])c(NCc2ccccc2)n1 (stereo unspecified)	0.1	nt	nt	-0.2	-1.6	nt	nt	nt	nt
CC(C)Sc1cc(N2CCCC2)nc(-c2ccccc2Cl)n1	0.4	0.1	nt	-0.4	-2.1	160.8	0.3	105.1	-0.1
CCCC[C@H](C(=O)N(C)c1ccccc1)[C@@H](O)c1ccc2ccccc2c1	nt	nt	nt	nt	-4.0	nt	nt	nt	nt
COC(=O)[C@H](C(C)C)N(CCCc1cn(Cc2ccccc2)nn1)S(=O)(=O)c1ccccc1Br	nt	nt	nt	nt	-3.6	nt	nt	nt	nt
O=C(NC(=S)Nc1ccc2[nH]c(=O)[nH]c2c1)c1ccccc1F	0.4	2.8	8.4	0.0	-3.9	105.0	-0.2	93.0	0.1
COC(=O)CN1C(=S)N(c2ccc(Cl)cc2)C(=O)C1CC(=O)Nc1ccc(Cl)cc1 (stereo unspecified)	0.5*	11.4	nt	23.6*	-0.7	93.5	-0.1	107.2	-0.1	TbMetRS confirm=39.3*;Jurkat cytotox=2.6;Tb MetRS inh FP=38.4*
Nc1cc2c(cc1C(=O)c1cccc(Br)c1)OCCO2	0.6*	14.2	-5.0	-0.1	-1.1	100.2	-0.3	103.6	0.2
Cc1ccsc1-c1nc(C(N)=O)c2[nH]c(=O)n(-c3ccc(Cl)cc3)c2n1	-0.1	11.9	56.6*	-0.7	2.6	84.4	0.1	103.8	0.0	H9c2 TAG conf=41.5*

Bioassay records as filed in PubChem.
